# Experimental data from ChEMBL document CHEMBL4689842, “EUbOPEN Chemogenomics Library wave 1” (2021).
# Where “and” joins values, the source holds several entries; their conditions need not be identical. Equal values may be shown once.
# System: Fibroblast
# Assay: Multiplex assay against human fibroblast
# Type: toxicity, cell-based
# Summary of the method: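 Live cells carried four stains from seeding: Hoechst33342, BioTracker Green Microtubule Cytoskeleton Dye, MitoTracker Red and Annexin V Alexa Fluor 680. They were imaged on a CQ1 microscope at 37°C and 5% CO2 after compound addition. Using CellPathfinder machine-learning gating, cells were split into Hoechst high-intensity objects or normal cells, normal cells into healthy, pyknosed or fragmented nuclei, and pyknosed cells into mitotic or apoptotic; tubulin, mitochondrial-mass and membrane-permeability phenotypes are per cents of healthy-nucleus cells.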
# [1] = 12 h, 1 µM, compound concentration 1 uM, replicate 1
# [2] = 12 h, 1 µM, compound concentration 1 uM, replicate 2
# [3] = 12 h, 10 µM, compound concentration 10 uM, replicate 1
# [4] = 12 h, 10 µM, compound concentration 10 uM, replicate 2
# [5] = 24 h, 1 µM, compound concentration 1 uM, replicate 1
# [6] = 24 h, 1 µM, compound concentration 1 uM, replicate 2
# [7] = 24 h, 10 µM, compound concentration 10 uM, replicate 1
# [8] = 24 h, 10 µM, compound concentration 10 uM, replicate 2
# [9] = 48 h, 10 µM, compound concentration 10 uM, replicate 1
# [10] = 48 h, 10 µM, compound concentration 10 uM, replicate 2
smiles,measurement,setting,value
CNC(=O)c1nn(C)c2c1C(C)(C)Cc1cnc(Nc3ccc(N4CCN(C)CC4)cc3)nc1-2 [MILCICLIB],Population Apoptotic (%),[1],74%
same,Population Fragmented Nuclei (%),[1],26%
same,Population Healthy Nuclei (%),[1],59%
same,Population Hoechst High Intensity Objects (%),[1],6%
same,Population Membrane Permeable-Phenotype (%),[1],15%
same,Population Mitochondria Different-Phenotype (%),[1],7%
same,Population Mitotic Cells (%),[1],25%
same,Population Normal (%),[1],93%
same,Population Pyknosed Nuclei (%),[1],14%
same,Population Tubulin-Different-Phenotype (%),[1],30%
same,Total Cell Count,[1],202
same,Population Apoptotic (%),[2],100%
same,Population Fragmented Nuclei (%),[2],64%
same,Population Healthy Nuclei (%),[2],34%
same,Population Hoechst High Intensity Objects (%),[2],34%
same,Population Membrane Permeable-Phenotype (%),[2],13%
same,Population Mitochondria Different-Phenotype (%),[2],31%
same,Population Mitotic Cells (%),[2],0%
same,Population Normal (%),[2],65%
same,Population Pyknosed Nuclei (%),[2],1%
same,Population Tubulin-Different-Phenotype (%),[2],54%
same,Total Cell Count,[2],97
same,Population Apoptotic (%),[3],61% and 65% and 87%
same,Population Fragmented Nuclei (%),[3],29% and 25% and 26%
same,Population Healthy Nuclei (%),[3],40% and 48% and 55%
same,Population Hoechst High Intensity Objects (%),[3],11% and 12% and 13%
same,Population Mitochondria Different-Phenotype (%),[3],14% and 12% and 10%
same,Population Normal (%),[3],88% and 87% and 86%
same,Population Pyknosed Nuclei (%),[3],30% and 25% and 18%
same,Population Tubulin-Different-Phenotype (%),[3],77% and 74% and 40%
same,Population Apoptotic (%),[4],66% and 73% and 60%
same,Population Healthy Nuclei (%),[4],30% and 54% and 62%
same,Population Mitotic Cells (%),[4],33% and 26% and 40%
same,Population Normal (%),[4],70% and 90% and 97%
same,Total Cell Count,[4],99 and 122 and 65
same,Population Apoptotic (%),[5],78%
same,Population Fragmented Nuclei (%),[5],27%
same,Population Healthy Nuclei (%),[5],57%
same,Population Hoechst High Intensity Objects (%),[5],12%
same,Population Membrane Permeable-Phenotype (%),[5],7%
same,Population Mitochondria Different-Phenotype (%),[5],13%
same,Population Mitotic Cells (%),[5],21%
same,Population Normal (%),[5],87%
same,Population Pyknosed Nuclei (%),[5],14%
same,Population Tubulin-Different-Phenotype (%),[5],33%
same,Total Cell Count,[5],224
same,Population Apoptotic (%),[6],50%
same,Population Fragmented Nuclei (%),[6],60%
same,Population Healthy Nuclei (%),[6],33%
same,Population Hoechst High Intensity Objects (%),[6],33%
same,Population Membrane Permeable-Phenotype (%),[6],10%
same,Population Mitochondria Different-Phenotype (%),[6],30%
same,Population Mitotic Cells (%),[6],50%
same,Population Normal (%),[6],66%
same,Population Pyknosed Nuclei (%),[6],6%
same,Population Tubulin-Different-Phenotype (%),[6],40%
same,Total Cell Count,[6],90
same,Population Apoptotic (%),[7],84% and 46% and 60%
same,Population Fragmented Nuclei (%),[7],37% and 29% and 34%
same,Population Healthy Nuclei (%),[7],47% and 50%
same,Population Hoechst High Intensity Objects (%),[7],20% and 12% and 15%
same,Population Mitochondria Different-Phenotype (%),[7],16% and 28% and 27%
same,Population Normal (%),[7],79% and 87% and 84%
same,Population Pyknosed Nuclei (%),[7],15% and 22%
same,Population Tubulin-Different-Phenotype (%),[7],46% and 80% and 58%
same,Population Apoptotic (%),[8],50% and 66% and 86%
same,Population Healthy Nuclei (%),[8],34% and 49% and 61%
same,Population Hoechst High Intensity Objects (%),[8],18%
same,Population Normal (%),[8],81%
same,Population Tubulin-Different-Phenotype (%),[8],35% and 100%
same,Total Cell Count,[8],110 and 78 and 118
same,Population Apoptotic (%),[9],25% and 33%
same,Population Fragmented Nuclei (%),[9],45% and 39%
same,Population Healthy Nuclei (%),[9],42% and 49%
same,Population Hoechst High Intensity Objects (%),[9],15% and 19%
same,Population Membrane Permeable-Phenotype (%),[9],22% and 10%
same,Population Mitochondria Different-Phenotype (%),[9],15% and 22%
same,Population Mitotic Cells (%),[9],75% and 66%
same,Population Normal (%),[9],84% and 80%
same,Population Pyknosed Nuclei (%),[9],11%
same,Population Tubulin-Different-Phenotype (%),[9],68% and 80%
same,Total Cell Count,[9],124 and 166
same,Population Apoptotic (%),[10],66%
same,Population Fragmented Nuclei (%),[10],35% and 36%
same,Population Healthy Nuclei (%),[10],62% and 60%
same,Population Hoechst High Intensity Objects (%),[10],18% and 14%
same,Population Membrane Permeable-Phenotype (%),[10],16% and 11%
same,Population Mitochondria Different-Phenotype (%),[10],11% and 17%
same,Population Mitotic Cells (%),[10],33%
same,Population Normal (%),[10],81% and 85%
same,Population Pyknosed Nuclei (%),[10],2%
same,Population Tubulin-Different-Phenotype (%),[10],84% and 96%
same,Total Cell Count,[10],169 and 170
CC(=O)O[C@H]1C(=O)[C@@]2(C)[C@H]([C@H](OC(=O)c3ccccc3)[C@]3(O)C[C@H](OC(=O)[C@H](O)[C@@H](NC(=O)c4ccccc4)c4ccccc4)C(C)=C1C3(C)C)[C@]1(OC(C)=O)CO[C@@H]1C[C@@H]2O [PACLITAXEL],Population Apoptotic (%),[1],55% and 76%
same,Population Fragmented Nuclei (%),[1],25% and 15%
same,Population Healthy Nuclei (%),[1],66% and 75%
same,Population Hoechst High Intensity Objects (%),[1],11% and 8%
same,Population Membrane Permeable-Phenotype (%),[1],5%
same,Population Mitochondria Different-Phenotype (%),[1],3% and 2%
same,Population Mitotic Cells (%),[1],45% and 23%
same,Population Normal (%),[1],88% and 91%
same,Population Pyknosed Nuclei (%),[1],8% and 9%
same,Population Tubulin-Different-Phenotype (%),[1],0%
same,Total Cell Count,[1],281 and 246
same,Population Fragmented Nuclei (%),[2],46% and 34%
same,Population Healthy Nuclei (%),[2],35% and 59%
same,Population Hoechst High Intensity Objects (%),[2],32% and 39%
same,Population Mitochondria Different-Phenotype (%),[2],10% and 15%
same,Population Mitotic Cells (%),[2],40% and 100%
same,Population Normal (%),[2],67% and 60%
same,Population Pyknosed Nuclei (%),[2],18% and 6%
same,Population Tubulin-Different-Phenotype (%),[2],10% and 26%
same,Total Cell Count,[2],80 and 73
same,Population Apoptotic (%),[3],81% [middle of 4 runs]
same,Population Fragmented Nuclei (%),[3],23% and 24%
same,Population Healthy Nuclei (%),[3],61% [middle of 4 runs]
same,Population Hoechst High Intensity Objects (%),[3],12% [middle of 4 runs]
same,Population Membrane Permeable-Phenotype (%),[3],5% and 3%
same,Population Mitochondria Different-Phenotype (%),[3],5% and 4% and 2%
same,Population Mitotic Cells (%),[3],26% [middle of 4 runs]
same,Population Normal (%),[3],88% and 90% and 79% and 87%
same,Population Pyknosed Nuclei (%),[3],14% and 21% and 11%
same,Total Cell Count,[3],304 [middle of 4 runs]
same,Population Fragmented Nuclei (%),[4],58% [middle of 4 runs]
same,Population Healthy Nuclei (%),[4],42% [middle of 4 runs]
same,Population Hoechst High Intensity Objects (%),[4],37% [middle of 4 runs]
same,Population Normal (%),[4],68% and 62% and 51% and 72%
same,Population Pyknosed Nuclei (%),[4],7% and 6% and 8%
same,Population Tubulin-Different-Phenotype (%),[4],9% [middle of 4 runs]
same,Total Cell Count,[4],93 and 80 and 115
same,Population Apoptotic (%),[5],48% and 38%
same,Population Fragmented Nuclei (%),[5],18% and 13%
same,Population Healthy Nuclei (%),[5],70% and 74%
same,Population Hoechst High Intensity Objects (%),[5],14% and 13%
same,Population Membrane Permeable-Phenotype (%),[5],5% and 4%
same,Population Mitotic Cells (%),[5],52% and 61%
same,Population Normal (%),[5],85% and 86%
same,Population Pyknosed Nuclei (%),[5],11%
same,Total Cell Count,[5],264 and 252
same,Population Fragmented Nuclei (%),[6],54% and 48%
same,Population Healthy Nuclei (%),[6],28% and 48%
same,Population Hoechst High Intensity Objects (%),[6],33% and 29%
same,Population Membrane Permeable-Phenotype (%),[6],13% and 11%
same,Population Mitochondria Different-Phenotype (%),[6],0% and 7%
same,Population Mitotic Cells (%),[6],44% and 100%
same,Population Normal (%),[6],66% and 70%
same,Total Cell Count,[6],80 and 77
same,Population Apoptotic (%),[7],71% [middle of 4 runs]
same,Population Fragmented Nuclei (%),[7],26% [middle of 4 runs]
same,Population Healthy Nuclei (%),[7],64% [middle of 4 runs]
same,Population Hoechst High Intensity Objects (%),[7],15% [middle of 4 runs]
same,Population Mitochondria Different-Phenotype (%),[7],2% and 0%
same,Population Normal (%),[7],85% and 87% and 84% and 75%
same,Population Pyknosed Nuclei (%),[7],16% and 15%
same,Total Cell Count,[7],291 and 285 and 333
same,Population Apoptotic (%),[8],44% [middle of 4 runs]
same,Population Fragmented Nuclei (%),[8],62% [middle of 4 runs]
same,Population Healthy Nuclei (%),[8],40% and 28% and 26%
same,Population Hoechst High Intensity Objects (%),[8],35% [middle of 4 runs]
same,Population Membrane Permeable-Phenotype (%),[8],17% [middle of 4 runs]
same,Population Normal (%),[8],68% and 64% and 53% and 72%
same,Population Pyknosed Nuclei (%),[8],11% [middle of 4 runs]
same,Total Cell Count,[8],93 [middle of 4 runs]
